Measurements: ChEMBL document CHEMBL1833856, “Discovery and kinetic evaluation of 6-substituted 4-benzylthio-1,3,5-triazin-2(1H)-ones as inhibitors of cathepsin B” (Eur J Med Chem, 2011)

Key:
[1] = molecular target: T1, Pro-cathepsin H (Homo sapiens) (UniProt P09668); assay: Inhibition of native cathepsin H isolated from human liver assessed as formation of fluorescent degradation product AMC using Arg-AMC as substrate at 50 uM by fluorescence microplate assay
T1 sequence (whole entry): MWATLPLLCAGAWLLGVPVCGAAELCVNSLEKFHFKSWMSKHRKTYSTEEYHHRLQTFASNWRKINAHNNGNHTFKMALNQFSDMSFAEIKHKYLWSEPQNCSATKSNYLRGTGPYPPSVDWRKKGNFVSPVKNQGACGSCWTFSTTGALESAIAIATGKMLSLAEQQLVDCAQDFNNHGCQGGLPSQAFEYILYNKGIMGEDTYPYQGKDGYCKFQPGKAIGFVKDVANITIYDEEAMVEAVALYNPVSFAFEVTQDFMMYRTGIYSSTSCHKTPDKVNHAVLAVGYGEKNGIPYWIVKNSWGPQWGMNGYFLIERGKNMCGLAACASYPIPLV

[2] = molecular target: Procathepsin L (Homo sapiens) (UniProt P07711); assay: Inhibition of human recombinant cathepsin L expressed in Escherichia coli assessed as formation of fluorescent degradation product AMC using Z-Phe-Arg-AMC as substrate at 50 uM by fluorescence microplate assay
Cathepsin B [3] = molecular target: T2, Cathepsin B (Homo sapiens, UniProt P07858); assay: Inhibition of human recombinant cathepsin B assessed as formation of fluorescent degradation product AMC using Z-Arg-Arg-AMC as substrate at 50 uM by fluorescence microplate assay
Cathepsin B [4] = molecular target: T2, Cathepsin B; assay: Inhibition of human recombinant cathepsin B assessed as factor by which the product formation changes when the inhibitor binds to the enzyme-substrate complex using Z-Arg-Arg-AMC as substrate by fluorescence microplate assay
How it was run: (§1)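 Recombinant human catB (133 pM) preactivated 5 min at 37 °C in 100 mM phosphate pH 6.0, 0.1% PEG 8000, 5 mM DTT, 1.5 mM EDTA, 5% DMSO. Initial hydrolysis rates taken across Z-Arg-Arg-AMC (60, 180, 360 µM, as added) and inhibitor (0–70 µM, as added). AMC read ex 380/em 460 nm at 37 °C. Duplicates, two independent runs. β fitted for ES-complex binding.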

Cathepsin B [5] = molecular target: T2, Cathepsin B; assay: Reversible inhibition of human recombinant cathepsin B assessed as formation of fluorescent degradation product AMC using Z-Arg-Arg-AMC as substrate by Michaelis-Menten method
How it was run: as §1

Cathepsin B [6] = molecular target: T2, Cathepsin B; assay: Mixed-type inhibition of human recombinant cathepsin B assessed as formation of fluorescent degradation product AMC using Z-Arg-Arg-AMC as substrate by Michaelis-Menten method
How it was run: as §1

Cathepsin B [7] = molecular target: T2, Cathepsin B; assay: Partial mixed-type inhibition of human recombinant cathepsin B assessed as formation of fluorescent degradation product AMC using Z-Arg-Arg-AMC as substrate by Michaelis-Menten method
How it was run: as §1

Procathepsin L (Homo sapiens), sequence (P07711 114-333 limits assumed): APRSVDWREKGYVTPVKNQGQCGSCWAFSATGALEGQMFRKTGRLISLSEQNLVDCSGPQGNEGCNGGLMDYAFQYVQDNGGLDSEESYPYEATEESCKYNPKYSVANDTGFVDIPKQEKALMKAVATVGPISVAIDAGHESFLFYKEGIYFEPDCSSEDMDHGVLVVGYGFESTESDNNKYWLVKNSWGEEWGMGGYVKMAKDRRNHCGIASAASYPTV

COc1ccc(CNc2nc(Cl)nc(N(C)CCO)n2)cc1
inhibition [1]: 7.12%
inhibition [2]: 9.95%
inhibition (Cathepsin B [3]): 0.92%

O=c1nc(-c2ccccc2)nc(S)[nH]1
inhibition [1]: 4.86%
inhibition [2]: -1.89%
inhibition (Cathepsin B [3]): -3.22%

OCCc1ccccc1Nc1nc(Cl)nc(Cl)n1
inhibition (Cathepsin B [3]): -3.38%

CCCCSc1nc(SCc2ccccc2)nc(=O)[nH]1
inhibition [1]: -1.81%
fold change (FC) (Cathepsin B [4]): 0
inhibition [2]: 9.33%
Ki (Cathepsin B [5]): 70.6 µM
Ki (Cathepsin B [6]): 14.8 µM

CN(CCO)c1nc(Cl)nc(Nc2ccccc2CCO)n1
inhibition [1]: 0.61%
inhibition [2]: 11.6%
inhibition (Cathepsin B [3]): -3.56%

COC(=O)c1ccccc1Oc1nc(OC)nc(OC)n1
inhibition [1]: -5.34%
inhibition [2]: -9.64%
inhibition (Cathepsin B [3]): -0.33%

O=C(O)CSc1nc(SCc2ccccc2)nc(=O)[nH]1
inhibition [1]: 6.89%
fold change (FC) (Cathepsin B [4]): 0
inhibition [2]: -2.36%
Ki (Cathepsin B [5]): 560 µM
Ki (Cathepsin B [6]): 351 µM

COc1ccccc1CSc1nc(SCc2ccccc2)nc(=O)[nH]1
inhibition [1]: 1.06%
fold change (FC) (Cathepsin B [4]): 0.22
Ki (Cathepsin B [7]): 4.4 µM
inhibition [2]: 61.3%
Ki (Cathepsin B [5]): 15.6 µM
inhibition (Cathepsin B [3]): 79.6%

COC(=O)c1ccccc1Nc1nc(Cl)nc(Cl)n1
inhibition [1]: -4.23%
inhibition [2]: 8.76%
inhibition (Cathepsin B [3]): -0.92%

O=c1nc(SCc2ccccc2)nc(SCC2CCC2)[nH]1
inhibition [1]: 1.57%
fold change (FC) (Cathepsin B [4]): 0
inhibition [2]: 37.4%
Ki (Cathepsin B [5]): 34.1 µM
Ki (Cathepsin B [6]): 10.1 µM

Clc1nc(Cl)nc(Nc2ccccc2Br)n1
inhibition [1]: 4.52%
inhibition [2]: 0.59%
inhibition (Cathepsin B [3]): -1.59%

O=c1nc(SCc2ccccc2)nc(S)[nH]1
inhibition [1]: 9.63%
inhibition [2]: 3.79%
inhibition (Cathepsin B [3]): 2.5%

CCSc1nc(SCc2ccccc2)nc(=O)[nH]1
inhibition [1]: -4.06%
fold change (FC) (Cathepsin B [4]): 0
Ki (Cathepsin B [5]): 221 µM
Ki (Cathepsin B [6]): 97.1 µM

C[C@@H](NC(=O)c1ccccc1Nc1nc(Cl)nc(Cl)n1)C(=O)O
inhibition [2]: -5.15%
inhibition (Cathepsin B [3]): -1.7%

COc1nc(N[C@H](CCC(=O)O)C(=O)O)nc(OC)n1
inhibition [1]: 0.34%
inhibition (Cathepsin B [3]): -5.48%

COc1ccc(CCNc2nc(Cl)nc(Cl)n2)cc1OC
inhibition [1]: -2.17%
inhibition [2]: -0.33%
inhibition (Cathepsin B [3]): -9.7%

O=c1nc(SCc2ccccc2)nc(SCC2CCCCC2)[nH]1
inhibition [1]: 10.2%
fold change (FC) (Cathepsin B [4]): 0.12
Ki (Cathepsin B [7]): 3.3 µM
inhibition [2]: 76.2%
Ki (Cathepsin B [5]): 11.9 µM

CCCSc1nc(SCc2ccccc2)nc(=O)[nH]1
inhibition [1]: -4.82%
fold change (FC) (Cathepsin B [4]): 0
inhibition [2]: -8.66%

COc1ccc(CSc2nc(SCc3ccccc3)nc(=O)[nH]2)cc1
fold change (FC) (Cathepsin B [4]): 0.2
Ki (Cathepsin B [7]): 10.3 µM
Ki (Cathepsin B [5]): 11.1 µM

O=c1nc(SCc2ccccc2)nc(SCc2cccc(F)c2)[nH]1
inhibition [1]: 4.18%
fold change (FC) (Cathepsin B [4]): 0.22
Ki (Cathepsin B [7]): 7.4 µM
inhibition [2]: 7.68%
Ki (Cathepsin B [5]): 10.2 µM

CCc1ccccc1Nc1nc(Cl)nc(Cl)n1
inhibition [1]: -2.26%
inhibition [2]: -1.59%
inhibition (Cathepsin B [3]): -3.44%

OCCc1ccccc1Nc1nc(Cl)nc(N2CCOCC2)n1
inhibition [1]: -8.72%
inhibition (Cathepsin B [3]): -4.76%

CC(C)(C)c1ccccc1Nc1nc(Cl)nc(Cl)n1
inhibition [1]: -4.16%
inhibition [2]: 4.36%
inhibition (Cathepsin B [3]): -7.27%

COc1ccc(CNc2nc(Cl)nc(Cl)n2)cc1
inhibition [1]: 6.37%
inhibition [2]: 0.48%
inhibition (Cathepsin B [3]): 3.99%

O=c1nc(SCc2ccccc2)nc(SCc2ccc(Cl)cc2)[nH]1
inhibition [1]: 6.91%
fold change (FC) (Cathepsin B [4]): 0.25
Ki (Cathepsin B [7]): 2.5 µM
inhibition [2]: 85.2%
Ki (Cathepsin B [5]): 4.4 µM

CCCSc1nc(SCc2ccccc2)[nH]c(=O)n1
Ki (Cathepsin B [5]): 259 µM
Ki (Cathepsin B [6]): 49.4 µM

N#Cc1ccc(CSc2nc(SCc3ccccc3)nc(=O)[nH]2)c(F)c1
fold change (FC) (Cathepsin B [4]): 0.07
Ki (Cathepsin B [7]): 9.7 µM
Ki (Cathepsin B [5]): 23 µM

O=c1nc(SCc2ccccc2)nc(SCc2cccc(Cl)c2)[nH]1
fold change (FC) (Cathepsin B [4]): 0.28
Ki (Cathepsin B [7]): 4.5 µM
Ki (Cathepsin B [5]): 5.4 µM

O=c1nc(SCc2ccccc2)nc(SCc2ccccc2Cl)[nH]1
fold change (FC) (Cathepsin B [4]): 0.23
Ki (Cathepsin B [7]): 3.6 µM
Ki (Cathepsin B [5]): 7.2 µM

O=c1nc(SCc2ccccc2)nc(SCc2ccc(F)cc2)[nH]1
fold change (FC) (Cathepsin B [4]): 0.33
Ki (Cathepsin B [7]): 13.8 µM
Ki (Cathepsin B [5]): 16.6 µM

O=c1nc(-c2cccc([N+](=O)[O-])c2)nc(S)[nH]1
inhibition [1]: 7.97%
inhibition [2]: 7.7%
inhibition (Cathepsin B [3]): 4.71%

CC(C)OC(=O)[C@H](C)NC(=O)c1ccc(Nc2nc(Cl)nc(Cl)n2)cc1
inhibition [1]: 3.02%
inhibition [2]: -6.12%
inhibition (Cathepsin B [3]): 1.68%

N#Cc1ccccc1CSc1nc(SCc2ccccc2)nc(=O)[nH]1
fold change (FC) (Cathepsin B [4]): 0.04
Ki (Cathepsin B [7]): 10.5 µM
Ki (Cathepsin B [5]): 40.7 µM

COc1cccc(CSc2nc(SCc3ccccc3)nc(=O)[nH]2)c1
fold change (FC) (Cathepsin B [4]): 0.42
Ki (Cathepsin B [7]): 21.9 µM
Ki (Cathepsin B [5]): 13 µM

O=c1nc(SCc2ccccc2)nc(SCc2ccccc2F)[nH]1
fold change (FC) (Cathepsin B [4]): 0.36
Ki (Cathepsin B [7]): 9 µM
Ki (Cathepsin B [5]): 9.5 µM

O=c1nc(SCc2ccccc2)nc(SCC2CCCC2)[nH]1
inhibition [1]: 10.6%
fold change (FC) (Cathepsin B [4]): 0
inhibition [2]: 9.96%
Ki (Cathepsin B [5]): 23 µM
Ki (Cathepsin B [6]): 8.95 µM

COc1nc(OC)nc(Sc2ccccc2C(=O)N[C@@H](C)C(=O)OCc2ccccc2)n1
inhibition [1]: 1.34%
inhibition [2]: -4.25%
inhibition (Cathepsin B [3]): 3.18%

O=C(O)c1ccccc1Sc1nc(Cl)nc(Cl)n1
inhibition [1]: -1.7%
inhibition (Cathepsin B [3]): 2.3%

COc1nc(Nc2ccccc2C(=O)O)nc(OC)n1
inhibition [1]: 2.63%
inhibition [2]: -3.14%
inhibition (Cathepsin B [3]): 6.34%

COc1nc(OC)nc(Sc2ccccc2C(=O)O)n1
inhibition [2]: 15.8%
inhibition (Cathepsin B [3]): 2.35%

Cc1ccc(-c2nc(S)[nH]c(=O)n2)cc1
inhibition [1]: 6.58%
inhibition [2]: 6.37%
inhibition (Cathepsin B [3]): 9.02%

O=c1nc(SCc2ccccc2)nc(SCc2cccc([N+](=O)[O-])c2)[nH]1
inhibition [1]: 3.92%
fold change (FC) (Cathepsin B [4]): 0.15
Ki (Cathepsin B [7]): 3.3 µM
inhibition [2]: 81.2%
Ki (Cathepsin B [5]): 11.3 µM

O=c1nc(SCc2ccccc2)nc(SCc2ccccc2[N+](=O)[O-])[nH]1
fold change (FC) (Cathepsin B [4]): 0.24
Ki (Cathepsin B [7]): 6 µM
Ki (Cathepsin B [5]): 11.9 µM

O=c1nc(SCc2ccccc2)nc(SCC2CC2)[nH]1
inhibition [1]: 10%
fold change (FC) (Cathepsin B [4]): 0
inhibition [2]: 42%
Ki (Cathepsin B [5]): 211 µM
Ki (Cathepsin B [6]): 28.3 µM

O=c1nc(SCc2ccccc2)nc(SCc2ccc([N+](=O)[O-])cc2)[nH]1
fold change (FC) (Cathepsin B [4]): 0.17
Ki (Cathepsin B [7]): 4 µM
Ki (Cathepsin B [5]): 10 µM

N#Cc1ccc(CSc2nc(SCc3ccccc3)nc(=O)[nH]2)cc1
inhibition [1]: 1.55%
fold change (FC) (Cathepsin B [4]): 0.07
Ki (Cathepsin B [7]): 10.8 µM
inhibition [2]: 44.9%
Ki (Cathepsin B [5]): 24.3 µM

N#CCSc1nc(SCc2ccccc2)nc(=O)[nH]1
inhibition [1]: 4.94%
fold change (FC) (Cathepsin B [4]): 0
inhibition [2]: -5.28%
Ki (Cathepsin B [5]): 208 µM
Ki (Cathepsin B [6]): 51.6 µM

N#Cc1cccc(CSc2nc(SCc3ccccc3)nc(=O)[nH]2)c1
fold change (FC) (Cathepsin B [4]): 0.02
Ki (Cathepsin B [7]): 9.1 µM
Ki (Cathepsin B [5]): 46.7 µM
